Values after ≈ are worked out from the molar mass of the structure shown.
Tests used:
[1] = Cytotoxicity against human Doay cells by MTT assay; assay type: functional, cell-based
WiDr = assay: Cytotoxicity against human WiDr cells by MTT assay; assay type: functional, cell-based
[2] = Antiinflammatory activity against FMLP/CB stimulated human neutrophils assessed as inhibition of superoxide anion generation relative to control; assay type: functional, cell-based; conditions: Neutrophil
Method in brief: (§1)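 Human neutrophils were isolated by dextran sedimentation and Ficoll centrifugation. Cells were given 0.5 mg/mL ferricytochrome c and 1 mM Ca2+, equilibrated 2 min at 37 °C, then treated with compound for 5 min. CB (1 µg/mL) was added 3 min before 100 nM FMLP for 10 min. Superoxide was measured as SOD-inhibitable ferricytochrome c reduction. Mean ± SEM, n = 3.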

[3] = Antiinflammatory activity against FMLP/CB stimulated human neutrophils assessed as inhibition of elastase release relative to control; assay type: functional, cell-based; conditions: Neutrophil
Method in brief: (§2)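 Neutrophils were supplemented with 100 µM MeO-Suc-Ala-Ala-Pro-Val-p-nitroanilide at 6 × 10^5/mL, equilibrated 2 min at 37 °C, then given compound for 5 min. They were activated with FMLP (100 nM)/CB (0.5 µg/mL), and A405 was followed continuously. The initial rate is expressed relative to the FMLP/CB-activated DMSO control. Mean ± SEM, n = 3.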

HEp-2 = assay: Cytotoxicity against human Hep2 cells by MTT assay; assay type: functional, cell-based
HeLa = assay: Cytotoxicity against human HeLa cells by MTT assay; assay type: functional, cell-based
[4] = Antiinflammatory activity against FMLP/CB stimulated human neutrophils assessed as inhibition of superoxide anion generation at 10 ug/mL relative to control; assay type: functional; conditions: Neutrophil; method in brief: as §1
[5] = Antiinflammatory activity against FMLP/CB stimulated human neutrophils assessed as inhibition of elastase release at 10 ug/mL relative to control; assay type: functional; conditions: Neutrophil; method in brief: as §2

Row | IC50 [2] | IC50 [3] | SMILES | IC50 [1] | IC50 (WiDr) | IC50 (HEp-2) | IC50 (HeLa) | inhibition at 10 µg/mL [4] | inhibition at 10 µg/mL [5]
1 | 17.5 µg/mL (≈ 31.8 µM) | 27.4 µg/mL (≈ 49.8 µM) | C=C1C[C@H](OC(C)=O)[C@H](OC(C)=O)[C@]2(C)[C@@H](OC(C)=O)CC/C(C)=C\[C@@H]3OC(=O)[C@H](C)[C@@]3(O)[C@@H](OC(C)=O)[C@@H]12 (relative stereo) [FRAJUNOLIDE E] | > 20 µg/mL | > 20 µg/mL | > 20 µg/mL | > 20 µg/mL | – | –
2 | – | – | C=C1C[C@H](OC(C)=O)[C@H](OC(C)=O)[C@]2(C)[C@@H](OC(C)=O)C[C@@]3(O)O[C@]4([C@@H](C)C(=O)O[C@H]4[C@@H](Cl)C3=C)[C@@H](OC(C)=O)[C@@H]12 (relative stereo) [FRAJUNOLIDE F] | > 20 µg/mL | > 20 µg/mL | > 20 µg/mL | > 20 µg/mL | 7.4% | 10.4%
3 | – | – | C=C1/C=C\[C@H](OC(=O)COC(=O)CC(C)C)[C@@]2(C)[C@@H](OC(C)=O)CC[C@]3(CO3)[C@@H]2[C@H](OC(C)=O)[C@]2(O)[C@@H](C)C(=O)O[C@H]2[C@H]1Cl (relative stereo) [FRAJUNOLIDE G] | > 20 µg/mL | > 20 µg/mL | > 20 µg/mL | > 20 µg/mL | -7.5% | 8.3%
4 | – | – | C=C1C[C@H](OC(C)=O)[C@H](OC(C)=O)[C@]2(C)[C@@H](OC(C)=O)/C=C/C(=C)[C@H](Cl)[C@@H]3OC(=O)[C@H](C)[C@@]3(O)[C@@H](OC(C)=O)[C@@H]12 (relative stereo) [FRAJUNOLIDE H] | > 20 µg/mL | > 20 µg/mL | > 20 µg/mL | > 20 µg/mL | -1.9% | 0.1%
5 | – | – | C=C1/C=C/[C@H](OC(C)=O)[C@@]2(C)[C@@H](OC(C)=O)[C@@H](OC(C)=O)C[C@]3(CO3)[C@@H]2[C@H](OC(C)=O)[C@]2(O)[C@@H](C)C(=O)O[C@H]2[C@H]1Cl (relative stereo) [FRAJUNOLIDE I] | > 20 µg/mL | > 20 µg/mL | > 20 µg/mL | > 20 µg/mL | -10.3% | 18.2%
6 | – | – | C=C1[C@@H]2[C@H](OC(C)=O)[C@@]3(O)[C@H](/C=C(/C)CC[C@H](OC(C)=O)[C@@]2(C)[C@@H](OC(C)=O)C[C@H]1OC(=O)CC)OC(=O)[C@@H]3C (relative stereo) [FRAJUNOLIDE J] | > 20 µg/mL | > 20 µg/mL | > 20 µg/mL | > 20 µg/mL | 20.1% | 19.9%
7 | – | – | C=C1CC[C@H](OC(C)=O)[C@]2(C)[C@@H](OC(=O)COC(=O)CC(C)C)/C=C\C(=C)[C@H](Cl)[C@@H]3OC(=O)[C@H](C)[C@@]3(O)[C@@H](OC(C)=O)[C@@H]12 (relative stereo) [FRAJUNOLIDE K] | > 20 µg/mL | > 20 µg/mL | > 20 µg/mL | > 20 µg/mL | 2.4% | 8%
8 | – | – | CC[C@@]1(O)C(=O)OCc2c1cc1n(c2=O)Cc2cc3ccccc3nc2-1 [CAMPTOTHECIN] | 0.08 µg/mL (≈ 0.23 µM) | 0.07 µg/mL (≈ 0.201 µM) | 0.02 µg/mL (≈ 0.0574 µM) | 0.19 µg/mL (≈ 0.545 µM) | – | –
9 | – | – | O=c1c(-c2ccc(O)cc2)coc2cc(O)cc(O)c12 [GENISTEIN] | – | – | – | – | 65% | 51.6%
